Laboratory results as given in ChEMBL document CHEMBL4715832, “Isoquinoline-based biaryls as a robust scaffold for microtubule inhibitors” (Eur J Med Chem, 2020).
pEC50: −log10 of the molar value. Active and inactive are the calls of the source. No cut-off for these calls is given here.

Columns and labels:
[1] = biological target: T1, hERG (KCNH2) (Homo sapiens, UniProt Q12809); test: Inhibition of human ERG at 1 uM by fluorescence polarization assay relative to control
In short: (§1)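 hERG channel inhibition measured with a fluorescence polarisation reporter assay, applied to the dephosphorylated phenol.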

[2] = Stability in human liver microsomes assessed as parent compound remaining at 2 uM measured after 40 mins in absence of cofactor; type: ADME, Microsome; details: read-out: Stabilty
[3] = biological target: CYP2C19 (Homo sapiens, UniProt P33261); test: Inhibition of human CYP2C19 at 10 uM relative to control; type: ADME
Sequence of CYP2C19 (P33261 whole entry, canonical isoform): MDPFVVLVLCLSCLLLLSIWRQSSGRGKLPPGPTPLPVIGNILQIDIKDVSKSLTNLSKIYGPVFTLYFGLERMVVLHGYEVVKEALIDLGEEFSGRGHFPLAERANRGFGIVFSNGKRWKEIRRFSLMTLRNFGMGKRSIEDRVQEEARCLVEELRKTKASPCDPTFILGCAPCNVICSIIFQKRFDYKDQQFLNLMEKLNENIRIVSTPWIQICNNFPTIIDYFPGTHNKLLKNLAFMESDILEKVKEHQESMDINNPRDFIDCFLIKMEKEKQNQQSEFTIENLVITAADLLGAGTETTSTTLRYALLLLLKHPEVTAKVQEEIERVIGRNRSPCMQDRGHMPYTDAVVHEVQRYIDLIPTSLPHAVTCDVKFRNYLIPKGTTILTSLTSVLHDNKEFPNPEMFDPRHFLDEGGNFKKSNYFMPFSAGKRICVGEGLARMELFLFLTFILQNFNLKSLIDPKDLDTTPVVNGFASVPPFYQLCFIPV
In short: (§2)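 Inhibition measured against five human cytochrome P450 isoforms, with test compound at 10 µM, applied as the dephosphorylated phenol.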

[4] = Stability in human liver microsomes assessed as parent compound remaining at 2 uM measured immediately in presence of cofactor; type: ADME, Microsome; details: read-out: Stabilty
[5] = tested on: liver microsomes (Mus musculus); test: Stability in mouse liver microsomes assessed as parent compound remaining at 2 uM measured immediately in absence of cofactor; details: read-out: Stabilty
[6] = tested on: liver microsomes (Mus musculus); test: Stability in mouse liver microsomes assessed as parent compound remaining at 2 uM measured after 20 mins in presence of cofactor; details: read-out: Stabilty
[7] = Stability in human liver microsomes assessed as parent compound remaining at 2 uM measured after 20 mins in presence of cofactor; type: ADME, Microsome; details: read-out: Stabilty
[8] = Stability in human liver microsomes assessed as parent compound remaining at 2 uM measured after 40 mins in presence of cofactor; type: ADME, Microsome; details: read-out: Stabilty
[9] = tested on: liver microsomes (Mus musculus); test: Half life in mouse liver microsomes at 2 uM
[10] = tested on: liver microsomes (Mus musculus); test: Stability in mouse liver microsomes assessed as parent compound remaining at 2 uM measured immediately in presence of cofactor; details: read-out: Stabilty
[11] = biological target: CYP2D6 (Homo sapiens, UniProt P10635); test: Inhibition of human CYP2D6 at 10 uM relative to control; type: ADME; in short: as §2
Sequence of CYP2D6 (P10635 whole entry): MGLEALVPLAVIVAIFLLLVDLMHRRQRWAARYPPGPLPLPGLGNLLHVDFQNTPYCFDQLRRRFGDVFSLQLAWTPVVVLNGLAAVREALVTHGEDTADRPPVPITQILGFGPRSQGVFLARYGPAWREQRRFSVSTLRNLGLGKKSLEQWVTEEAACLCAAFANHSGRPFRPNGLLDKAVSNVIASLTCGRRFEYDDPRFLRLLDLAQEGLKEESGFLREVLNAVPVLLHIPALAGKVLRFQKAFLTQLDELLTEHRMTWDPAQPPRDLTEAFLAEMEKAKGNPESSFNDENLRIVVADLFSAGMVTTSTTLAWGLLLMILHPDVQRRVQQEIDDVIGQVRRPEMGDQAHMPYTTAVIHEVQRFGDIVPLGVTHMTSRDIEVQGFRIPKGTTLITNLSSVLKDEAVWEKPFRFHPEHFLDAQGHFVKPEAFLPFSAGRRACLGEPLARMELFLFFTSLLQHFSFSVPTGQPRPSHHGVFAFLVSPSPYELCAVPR

[12] = Stability in human liver microsomes assessed as parent compound remaining at 2 uM measured immediately in absence of cofactor; type: ADME, Microsome; details: read-out: Stabilty
[13] = biological target: CYP2C9 (Homo sapiens, UniProt P11712); test: Inhibition of human CYP2C9 at 10 uM relative to control; type: ADME; in short: as §2
Sequence of CYP2C9 (P11712 whole entry): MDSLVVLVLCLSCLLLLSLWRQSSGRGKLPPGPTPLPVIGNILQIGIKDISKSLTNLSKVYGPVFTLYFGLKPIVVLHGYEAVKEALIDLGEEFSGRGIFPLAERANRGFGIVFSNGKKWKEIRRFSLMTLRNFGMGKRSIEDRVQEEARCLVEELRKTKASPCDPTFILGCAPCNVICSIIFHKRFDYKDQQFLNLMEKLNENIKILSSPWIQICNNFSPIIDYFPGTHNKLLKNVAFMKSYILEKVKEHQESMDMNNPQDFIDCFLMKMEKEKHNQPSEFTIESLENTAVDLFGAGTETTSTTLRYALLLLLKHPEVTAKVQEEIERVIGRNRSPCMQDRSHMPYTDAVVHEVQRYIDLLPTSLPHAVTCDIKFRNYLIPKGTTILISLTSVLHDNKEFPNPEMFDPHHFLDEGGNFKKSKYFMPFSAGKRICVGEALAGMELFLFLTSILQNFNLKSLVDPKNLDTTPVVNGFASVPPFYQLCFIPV

[14] = tested on: HL-60; test: Antiproliferative activity against human HL-60 cells assessed as reduction in cell growth after 24 hrs by MTT assay; type: functional, cell-based; details: HL-60, 24 h
In short: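 HL-60 cells grown in RPMI 1640 with 10% FCS, no antibiotics, 37 °C, 5% CO2. Seeded 9,000 cells/well, treated 24 h later with DMSO cosolvent at 1% final. After 24 h, MTT 0.5 mg/mL for 2 h, absorbance read. Normalised to cosolvent control (100%) and Triton X-100-treated cells (0%). Means of at least three independent experiments.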

[15] = Stability in human liver microsomes assessed as parent compound remaining at 2 uM measured after 30 mins in presence of cofactor; type: ADME, Microsome; details: read-out: Stabilty
[16] = biological target: CYP3A4 (Homo sapiens, UniProt P08684); test: Inhibition of human CYP3A4 at 10 uM relative to control; type: ADME; in short: as §2
Sequence of CYP3A4 (P08684 whole entry): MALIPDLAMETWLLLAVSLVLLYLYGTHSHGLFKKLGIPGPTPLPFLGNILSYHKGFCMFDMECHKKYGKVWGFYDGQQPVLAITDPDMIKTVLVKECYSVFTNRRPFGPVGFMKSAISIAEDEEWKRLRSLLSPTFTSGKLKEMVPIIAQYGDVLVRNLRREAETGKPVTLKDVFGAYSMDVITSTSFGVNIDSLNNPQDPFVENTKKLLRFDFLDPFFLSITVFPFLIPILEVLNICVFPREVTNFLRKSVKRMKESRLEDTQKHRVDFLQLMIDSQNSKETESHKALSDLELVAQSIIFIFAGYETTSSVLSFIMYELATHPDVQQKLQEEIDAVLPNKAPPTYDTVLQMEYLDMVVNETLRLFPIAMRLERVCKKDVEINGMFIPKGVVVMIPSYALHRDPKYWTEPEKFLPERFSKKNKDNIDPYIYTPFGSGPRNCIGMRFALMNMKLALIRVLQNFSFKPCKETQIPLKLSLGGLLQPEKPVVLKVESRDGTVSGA

[17] = tested on: liver microsomes (Mus musculus); test: Stability in mouse liver microsomes assessed as parent compound remaining at 2 uM measured after 40 mins in absence of cofactor; details: read-out: Stabilty
[18] = tested on: liver microsomes (Mus musculus); test: Stability in mouse liver microsomes assessed as parent compound remaining at 2 uM measured after 40 mins in presence of cofactor; details: read-out: Stabilty
[19] = tested on: liver microsomes (Mus musculus); test: Stability in mouse liver microsomes assessed as parent compound remaining at 2 uM measured after 10 mins in presence of cofactor; details: read-out: Stabilty
[20] = Stability in human liver microsomes assessed as parent compound remaining at 2 uM measured after 10 mins in presence of cofactor; type: ADME, Microsome; details: read-out: Stabilty
[21] = tested on: liver microsomes (Mus musculus); test: Stability in mouse liver microsomes assessed as parent compound remaining at 2 uM measured after 30 mins in presence of cofactor; details: read-out: Stabilty
[22] = Half life in human liver microsomes at 2 uM; type: ADME, Microsome
[23] = tested on: HeLa; test: Antiproliferative activity against human HeLa cells assessed as reduction in cell growth after 48 hrs by resazurin dye based fluorescence assay; type: functional
In short: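 HeLa cells grown in DMEM with 10% FCS and penicillin/streptomycin, 37 °C, 5% CO2. Seeded 5,000 cells/well, treated 24 h later with DMSO 1% final, then incubated 48 h. Resazurin reduction to resorufin measured over 3 h at 37 °C by fluorescence (ex 544/em 590 nm). Normalised to cosolvent control (100%) and cell-free wells (0%). Means of at least three independent experiments.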

[24] = biological target: T1, hERG (KCNH2); test: Inhibition of human ERG at 5 uM by fluorescence polarization assay relative to control; in short: as §1
[25] = biological target: T1, hERG (KCNH2); test: Inhibition of human ERG at 25 uM by fluorescence polarization assay relative to control; in short: as §1
[26] = biological target: T2, CYP1A2 (Homo sapiens, UniProt P05177); test: Inhibition of human CYP1A2 at 10 uM relative to control; type: ADME; in short: as §2
T2 sequence (P05177 whole entry): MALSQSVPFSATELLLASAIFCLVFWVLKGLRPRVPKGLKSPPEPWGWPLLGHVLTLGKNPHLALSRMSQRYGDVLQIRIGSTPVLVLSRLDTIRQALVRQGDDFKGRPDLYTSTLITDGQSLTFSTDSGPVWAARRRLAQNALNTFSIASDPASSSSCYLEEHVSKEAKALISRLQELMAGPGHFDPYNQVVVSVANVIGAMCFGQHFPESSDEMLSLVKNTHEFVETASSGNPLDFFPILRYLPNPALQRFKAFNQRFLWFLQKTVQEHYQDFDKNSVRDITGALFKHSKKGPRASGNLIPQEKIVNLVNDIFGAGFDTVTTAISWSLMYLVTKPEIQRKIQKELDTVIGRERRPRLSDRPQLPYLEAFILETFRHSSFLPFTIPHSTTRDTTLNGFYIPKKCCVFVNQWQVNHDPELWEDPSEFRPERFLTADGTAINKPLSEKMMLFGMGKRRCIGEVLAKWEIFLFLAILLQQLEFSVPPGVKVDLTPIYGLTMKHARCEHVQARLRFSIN

[27] = species on record: Homo sapiens; test: Inhibition of porcine tubulin polymerization at 16 uM preincubated for 10 mins followed by GTP addition by turbidimetric method
In short: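 Purified porcine brain tubulin (99% purity) pre-incubated 10 min at 37 °C with compound at 16 µM in buffer containing 3% DMSO and 10% glycerol. Polymerisation started at time zero by adding GTP to 1 mM. Absorbance at 340 nm followed over time at 37 °C as the turbidity read-out.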

[28] = Solubility of compound; type: physicochemical
[29] = tested on: HeLa; test: Induction of microtubule network depolymerization in human HeLa cells after 24 hrs by immunofluorescence staining based confocal microscopic analysis; type: cell-based
In short: (§3)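 HeLa cells seeded on glass coverslips (50,000 cells/well), allowed to adhere 18 h, then treated 24 h. Fixed with 0.5% glutaraldehyde, quenched with 0.1% NaBH4, blocked with PBS + 10% FCS. Stained with rabbit anti-alpha-tubulin (1:400, 1 h), then Alexa Fluor 488 anti-rabbit secondary, with DAPI nuclear counterstain. Imaged by confocal microscopy, including z-stack projections.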

[30] = tested on: HeLa; test: Induction of microtubule network depolymerization in human HeLa cells at 15 uM after 24 hrs by immunofluorescence staining based confocal microscopic analysis; type: cell-based; in short: as §3

T1 sequence (Q12809 whole entry): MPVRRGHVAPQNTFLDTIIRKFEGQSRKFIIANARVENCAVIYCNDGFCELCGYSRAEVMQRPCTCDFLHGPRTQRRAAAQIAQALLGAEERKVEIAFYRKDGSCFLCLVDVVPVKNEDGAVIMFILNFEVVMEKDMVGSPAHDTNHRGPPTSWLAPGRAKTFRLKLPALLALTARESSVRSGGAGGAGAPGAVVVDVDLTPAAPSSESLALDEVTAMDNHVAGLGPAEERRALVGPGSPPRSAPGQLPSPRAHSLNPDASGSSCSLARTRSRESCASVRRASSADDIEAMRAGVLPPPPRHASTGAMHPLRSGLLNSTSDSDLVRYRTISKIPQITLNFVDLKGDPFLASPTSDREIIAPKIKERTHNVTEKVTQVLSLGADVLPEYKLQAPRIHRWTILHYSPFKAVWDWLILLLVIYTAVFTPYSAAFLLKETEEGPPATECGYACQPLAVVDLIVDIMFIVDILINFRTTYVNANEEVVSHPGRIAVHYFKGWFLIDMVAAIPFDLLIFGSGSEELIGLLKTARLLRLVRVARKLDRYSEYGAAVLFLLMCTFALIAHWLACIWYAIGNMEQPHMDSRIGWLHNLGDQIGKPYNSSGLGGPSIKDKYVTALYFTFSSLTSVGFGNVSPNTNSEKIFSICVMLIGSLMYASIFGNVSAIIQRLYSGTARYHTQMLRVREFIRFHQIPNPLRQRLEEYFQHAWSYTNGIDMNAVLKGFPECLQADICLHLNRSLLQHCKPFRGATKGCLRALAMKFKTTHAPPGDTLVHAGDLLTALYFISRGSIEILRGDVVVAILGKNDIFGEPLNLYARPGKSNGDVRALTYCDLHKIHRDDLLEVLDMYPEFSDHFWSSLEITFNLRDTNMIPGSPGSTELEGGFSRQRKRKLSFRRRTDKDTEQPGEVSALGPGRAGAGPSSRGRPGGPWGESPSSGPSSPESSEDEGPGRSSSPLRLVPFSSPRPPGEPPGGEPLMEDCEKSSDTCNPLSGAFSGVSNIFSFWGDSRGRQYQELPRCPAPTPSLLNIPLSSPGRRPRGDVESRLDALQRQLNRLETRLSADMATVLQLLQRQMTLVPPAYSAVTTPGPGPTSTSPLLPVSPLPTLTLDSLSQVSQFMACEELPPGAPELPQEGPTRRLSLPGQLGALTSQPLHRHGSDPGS

Question: What does the source list for `COc1cc2c(-c3cc(OC)c(OC)c(OC)c3)nccc2cc1O`?
Answer: inhibition at 1 µM [1]: -3%; remaining at 40 min, 2 µM [2]: 98%; inhibition at 10 µM [3]: -49%; remaining at 0 min, 2 µM [4]: 100%; remaining at 0 min, 2 µM [5]: 100%; remaining at 20 min, 2 µM [6]: 82%; remaining at 20 min, 2 µM [7]: 84%; remaining at 40 min, 2 µM [8]: 69%; half-life at 2 µM [9]: 1.12 h; remaining at 0 min, 2 µM [10]: 100%; inhibition at 10 µM [11]: 19%; remaining at 0 min, 2 µM [12]: 100%; inhibition at 10 µM [13]: 16%; pEC50 [14]: 6.47; remaining at 0.5 h, 2 µM [15]: 75%; inhibition at 10 µM [16]: 13%; remaining at 40 min, 2 µM [17]: 105%; remaining at 40 min, 2 µM [18]: 67%; remaining at 10 min, 2 µM [19]: 93%; remaining at 10 min, 2 µM [20]: 99%; remaining at 0.5 h, 2 µM [21]: 73%; half-life at 2 µM [22]: 1.13 h; Activity [23]: Dose-dependent effect; pEC50 [23]: 6.92; inhibition at 5 µM [24]: -18%; inhibition at 25 µM [25]: -5%; inhibition at 10 µM [26]: -4%

Question: With `COc1cc2c(c(OC)c1OC)-c1ccc(OC)c(=O)cc1[C@@H](NC(C)=O)CC2` as the compound, how does the inhibition [27] read?
Answer: Active

Question: With `COc1cccc(-c2nccc3c(OC)c(OC)c(OC)cc23)c1` as the compound, how does the pEC50 [23] read?
Answer: 4.82

Question: With `COc1cc(-c2nccc3cc4c(cc23)OCO4)cc(OC)c1OC` as the compound, how does the solubility [28] read?
Answer: Insoluble

Question: What about the Activity [29] of the same compound?
Answer: inactive

Question: And the Activity [30]?
Answer: inactive

Question: And the pEC50 [23]?
Answer: < 4.70

Question: With `COc1cc(-c2nccc3c(OC)c(OC)c(OC)cc23)ccc1O` as the compound, how does the pEC50 [23] read?
Answer: 4.30

Question: With `COc1cc(-c2nccc3c(OC)c(OC)c(OC)cc23)ccc1OP(=O)(O)O` as the compound, how does the pEC50 [14] read?
Answer: < 4.00

Question: And the pEC50 [23]?
Answer: < 4.00

Question: With `COC(=O)Nc1nc2cc(C(=O)c3cccs3)ccc2[nH]1` [NOCODAZOLE] as the compound, how does the pEC50 [23] read?
Answer: 7.40

Question: With `COc1ccc(-c2nccc3c(OC)c(OC)c(OC)cc23)c(C(=O)O)c1` as the compound, how does the pEC50 [23] read?
Answer: < 4.00
